Source: ChEMBL document CHEMBL1938331, “Discovery of novel and potent CRTH2 antagonists” (Bioorg Med Chem Lett, 2012)

Assays:
[1] = target: T1, Chemoattractant receptor-homologous molecule expressed on Th2 cells (Cavia porcellus, UniProt Q56D28); test: Displacement of [3H]PGD2 from guinea pig CRTH2 receptor expressed in HEK293 cells after 2 hrs by scintillation counting; format: cell-based
T1 sequence (Q56D28 whole entry): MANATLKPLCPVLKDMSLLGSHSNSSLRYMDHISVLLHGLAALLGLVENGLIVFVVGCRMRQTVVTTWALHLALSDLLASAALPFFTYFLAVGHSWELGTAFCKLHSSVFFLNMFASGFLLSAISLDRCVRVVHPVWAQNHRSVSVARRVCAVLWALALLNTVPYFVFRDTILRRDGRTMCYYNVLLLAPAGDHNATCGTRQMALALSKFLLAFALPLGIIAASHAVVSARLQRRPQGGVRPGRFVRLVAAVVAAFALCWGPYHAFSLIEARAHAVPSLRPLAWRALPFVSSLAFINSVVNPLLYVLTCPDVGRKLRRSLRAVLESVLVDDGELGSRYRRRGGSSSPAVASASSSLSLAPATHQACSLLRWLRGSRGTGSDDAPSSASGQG
Outline: (§1)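 Disrupted HEK293 cells stably transfected with human or guinea pig CRTH2 (10 µg protein/well human; 20 µg protein/well guinea pig) in 10 mM BES, 1 mM EDTA, 10 mM MnCl2, pH 7.0, incubated with [3H]PGD2 and rising compound levels 2 h at 4 °C; filtered, scintillation counted; nonspecific binding with 10 µM DK-PGD2; IC50 for 50% binding loss; mean of ≥2 experiments.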

[2] = target: T2, Prostaglandin D2 receptor (Homo sapiens, UniProt Q13258); test: Displacement of [3H]PGD2 from human DP1 receptor expressed in HEK293 cells after 2 hrs by scintillation counting; format: cell-based
T2 sequence (Q13258 whole entry): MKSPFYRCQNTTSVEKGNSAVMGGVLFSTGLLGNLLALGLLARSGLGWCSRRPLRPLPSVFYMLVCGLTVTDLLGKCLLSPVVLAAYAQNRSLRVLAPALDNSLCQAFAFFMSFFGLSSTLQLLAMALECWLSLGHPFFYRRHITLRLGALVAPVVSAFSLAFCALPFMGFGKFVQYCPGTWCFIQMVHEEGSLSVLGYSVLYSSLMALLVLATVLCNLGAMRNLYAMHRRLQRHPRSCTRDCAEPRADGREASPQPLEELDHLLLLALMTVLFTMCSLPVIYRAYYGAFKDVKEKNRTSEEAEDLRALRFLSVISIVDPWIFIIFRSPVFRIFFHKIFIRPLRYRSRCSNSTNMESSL
Outline: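 Disrupted HEK293 cells stably expressing human DP1 (10 µg protein/well) in 10 mM BES, 1 mM EDTA, 10 mM MnCl2, pH 7.0, incubated with [3H]PGD2 and increasing compound concentrations 2 h at 4 °C; glass-filter harvest and scintillation counting of retained radioactivity.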

[3] = Cmax in Hartley guinea pig at 10 mg/kg, po; format: ADME, organism-based, Cavia porcellus; set-up: dose 10 mg/kg, route oral; conditions: in vivo
Outline: (§2)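 Guinea pigs fasted overnight, given 10 mg/kg orally as a 10 mg/mL suspension in 0.5% methylcellulose in water; plasma Cmax and AUC determined.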

[4] = AUC in Hartley guinea pig at 10 mg/kg, po; format: ADME, organism-based, Cavia porcellus; set-up: dose 10 mg/kg, route oral; conditions: plasma; outline: as §2
[5] = Clearance in guinea pig liver microsomes; format: ADME, Cavia porcellus, Microsome; conditions: read-out: CLH
[6] = target: T3, Prostaglandin D2 receptor 2 (Homo sapiens, UniProt Q9Y5Y4); test: Displacement of [3H]PGD2 from human CRTH2 receptor expressed in HEK293 cells after 2 hrs by scintillation counting; format: cell-based; outline: as §1
T3 sequence (Q9Y5Y4 whole entry): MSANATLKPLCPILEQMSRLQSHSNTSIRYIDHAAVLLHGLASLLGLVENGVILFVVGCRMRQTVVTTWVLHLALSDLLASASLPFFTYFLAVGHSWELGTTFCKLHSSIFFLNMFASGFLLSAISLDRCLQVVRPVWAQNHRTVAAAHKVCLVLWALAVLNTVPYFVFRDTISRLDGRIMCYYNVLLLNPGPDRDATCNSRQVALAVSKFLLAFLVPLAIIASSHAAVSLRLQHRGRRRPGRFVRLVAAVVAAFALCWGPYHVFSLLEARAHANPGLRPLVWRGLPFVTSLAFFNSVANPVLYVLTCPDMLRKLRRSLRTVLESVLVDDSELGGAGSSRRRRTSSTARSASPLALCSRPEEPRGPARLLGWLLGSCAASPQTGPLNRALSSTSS

Structure (SMILES) | IC50 [1] [nM] | IC50 [2] [nM] | Cmax [3] [ng/mL] | AUC [4] [ng·h/mL] | CLint scaled [5] [mL/min/kg] | IC50 [6] [nM]
O=C(O)COc1cccc(CCCn2cc(C(c3ccccc3)c3ccccc3)ccc2=O)c1 | 256 | > 1000 | 840 | 5950 | 120 | 
O=C(O)COc1cccc(CCCn2nc(C(c3ccccc3)c3ccccc3)ccc2=O)c1 | 147 |  | 730 | 2400 |  | 18
O=C(O)COc1cccc(CCCn2cc(C(c3ccc(F)cc3)c3ccc(F)cc3)ccc2=O)c1 | 359 |  |  |  |  | 11
O=C(O)COc1cccc(CCCn2cc(C(c3ccc(Cl)cc3)c3ccc(Cl)cc3)ccc2=O)c1 | > 1000 |  |  |  |  | 9.2
Cc1ccc(C(c2ccc(C)cc2)c2ccc(=O)n(CCCc3cccc(OCC(=O)O)c3)c2)cc1 | 772 |  |  |  |  | 6.2
COc1ccc(C(c2ccc(OC)cc2)c2ccc(=O)n(CCCc3cccc(OCC(=O)O)c3)c2)cc1 | 211 |  |  |  |  | 5.8
O=C(O)COc1cccc(OCCn2cc(C(c3ccccc3)c3ccccc3)ccc2=O)c1 | 797 |  |  |  |  | 99
CC(Oc1cccc(CCCn2cc(C(c3ccccc3)c3ccccc3)ccc2=O)c1)C(=O)O (stereo not given) | 128 |  |  |  |  | 17
CCC(Oc1cccc(CCCn2cc(C(c3ccccc3)c3ccccc3)ccc2=O)c1)C(=O)O (stereo not given) | 990 |  |  |  |  | 502
CC(C)(Oc1cccc(CCCn2cc(C(c3ccccc3)c3ccccc3)ccc2=O)c1)C(=O)O | > 1000 |  |  |  |  | 
O=C(O)CCCOc1cccc(CCCn2cc(C(c3ccccc3)c3ccccc3)ccc2=O)c1 | 99 |  | 500 | 1020 |  | 11
O=C(O)CCCOc1cccc(CCCn2nc(C(c3ccccc3)c3ccccc3)ccc2=O)c1 | 52 | 5200 | 2860 | 4850 |  | 13
O=C(O)COc1cccc(CCCN(CCC(c2ccccc2)c2ccccc2)C(=O)c2ccccc2)c1 | 18 |  |  |  |  | 9.7
COc1ccc(C(=O)N(CCCc2cccc(OCC(=O)O)c2)CCC(c2ccccc2)c2ccccc2)cc1 | 17 |  | 40 | 270 | 766 | 5.5
